Publication PMC7496893 (Clinical Pharmacology in Drug Development, 2019)
Entries after “also recorded” stand apart in the source; their conditions may differ. Read-outs that look alike come from different tables or passages of the source. Marks after values point to notes of the source that are not given here.

Legend:
[1] = test system: organic anion transporting polypeptide 1B1; settings: peficitinib with rosuvastatin; cited from earlier work
[2] = assay type: in vivo, human (Japanese subjects); settings: for CL/F: single oral 150 mg, mean (SD)
How it was run: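 Open-label parallel-group study with planned 8 per group: normal, Child-Pugh A (5–6 points) or B (7–9 points). Subjects took one 150 mg tablet with 150 mL water after an overnight fast. Blood was drawn predose, at 15 min, every 30 min to 2 h, then at 3–72 h. Plasma parent was measured by validated LC-MS/MS (LLOQ 0.25 ng/mL, linear 0.25–500 ng/mL). GMR and 90% CI came from a mixed model with hepatic group as a fixed effect.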

[3] = Safety assessment; assay type: in vivo, human (Japanese subjects); settings: for tolerability: non-RA subjects with normal, mild or moderate hepatic impairment, single oral dose
How it was run: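 The safety set was every subject dosed with one 150 mg tablet after an overnight fast, assessed throughout the study. TEAEs were events that started or worsened after dosing, coded with Japanese MedDRA J16.0. Assessments also covered vital signs, ECG, hematology, biochemistry, urinalysis and liver tests: ALP, ALT, γ-GTP, total bilirubin and AST.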

[4] = cited from earlier work
[5] = test system: P-glycoprotein; settings: verapamil (P-glycoprotein inhibitor); cited from earlier work
[6] = test system: rheumatoid arthritis; settings: daily doses of 100 mg and 150 mg; cited from earlier work

In the case of CC(C)c1nc(N(C)S(C)(=O)=O)nc(-c2ccc(F)cc2)c1/C=C/[C@@H](O)C[C@@H](O)CC(=O)O [rosuvastatin, reference compound], the “changes in the PK profile during coadministration” value [1] is listed as “did not demonstrate any clinically significant changes”.
With NC(=O)c1cnc2[nH]ccc2c1N[C@@H]1[C@@H]2CC3C[C@H]1C[C@@](O)(C3)C2 [Peficitinib] the “GMR Impaired/Normal (90% CI), Cmax” value ([2]; mild hepatic impairment vs normal hepatic function) was 1.04 (0.71, 1.53) %, the “GMR Impaired/Normal (90% CI), Cmax” value ([2]; mild hepatic impairment vs normal hepatic function, listed as peficitinib) was 1.04 (90% CI: 0.71, 1.53) and the “increase in geometric mean Cmax” value ([2]; moderate hepatic impairment versus normal hepatic function) was 82%. For the same compound, the “GMR Impaired/Normal (90% CI), Cmax” value ([2]; moderate hepatic impairment vs normal hepatic function) was 1.82 (1.24, 2.69) %, the “GMR Impaired/Normal (90% CI), Cmax” value ([2]; moderate hepatic impairment vs normal hepatic function, listed as peficitinib) was 1.82 (90% CI: 1.24, 2.69) and the exposure ([2]; moderately impaired vs normal hepatic function, in words) was “higher exposure”. The CL/F ([2]; mild hepatic impairment) was 121.3 (54.89) L/h, the CL/F ([2]; moderate hepatic impairment) was 74.51 (32.28) L/h and the CL/F ([2]; normal hepatic function) was 134.9 (25.77) L/h. For the same compound, the “changes from baseline in vital signs, ECG, or clinical laboratory parameters” value ([3]; all subjects) was “no clinically significant changes; also recorded: no clinically meaningful changes”, the deaths ([3]; all subjects) was “no deaths” and the “serious TEAEs” value ([3]; all subjects) was “no serious TEAEs”. The “withdrawal from the study due to a TEAE” value ([3]; all subjects) was “no TEAEs leading to withdrawal; also recorded: no subjects withdrew”, the “number of TEAEs considered related to peficitinib” value ([3]; all subjects (N = 24)) was “Four” and the Back pain ([3]; mild impairment (n = 8)) was 0 n (%). The Blood urine present ([3]; mild impairment (n = 8)) was 1 (12.5) n (%), the Diarrhea ([3]; mild impairment (n = 8)) was 1 (12.5) n (%) and the Hypotension ([3]; mild impairment (n = 8)) was 0 n (%). For the same compound, the Nausea ([3]; mild impairment (n = 8)) was 0 n (%), the “TEAEs, Overall” value ([3]; mild impairment (n = 8)) was 1 (12.5) ^b n (%) and the Back pain ([3]; moderate impairment (n = 8)) was 0 n (%). For the same compound, the Blood urine present ([3]; moderate impairment (n = 8)) was 0 n (%), the Diarrhea ([3]; moderate impairment (n = 8)) was 0 n (%) and the Hypotension ([3]; moderate impairment (n = 8)) was 1 (12.5) n (%). For the same compound, the Nausea ([3]; moderate impairment (n = 8)) was 0 n (%), the “TEAEs, Overall” value ([3]; moderate impairment (n = 8)) was 1 (12.5) n (%) and the tolerability [3] was “well tolerated”. The tolerability ([3]; listed as peficitinib) was “generally well tolerated”, the Back pain ([3]; normal function (n = 8)) was 1 (12.5) n (%) and the Blood urine present ([3]; normal function (n = 8)) was 0 n (%). The Diarrhea ([3]; normal function (n = 8)) was 0 n (%), the Hypotension ([3]; normal function (n = 8)) was 0 n (%) and the Nausea ([3]; normal function (n = 8)) was 1 (12.5) n (%). For the same compound, the “TEAEs, Overall” value ([3]; normal function (n = 8), single oral 150 mg) was 1 (12.5) ^a n (%), the Back pain ([3]; total (N = 24)) was 1 (4.2) n (%) and the Blood urine present ([3]; total (N = 24)) was 1 (4.2) n (%). The Diarrhea ([3]; total (N = 24)) was 1 (4.2) n (%), the Hypotension ([3]; total (N = 24)) was 1 (4.2) n (%) and the Nausea ([3]; total (N = 24)) was 1 (4.2) n (%). For the same compound, the dose proportionality ([4]; multiple doses from 30 mg twice daily to 100 mg twice daily) was “Dose proportionality was shown”, the “plasma levels reached steady state” value ([4]; multiple dosing, healthy subjects) was ≤ 3 days and the dose proportionality ([4]; single dose from 3 to 300 mg) was “Dose proportionality was shown”. For the same compound, the “changes in the PK profile during coadministration” value [1] was “did not demonstrate any clinically significant changes”, the “exposure in combination with verapamil” value [5] was “increased exposure” and the “efficacy and tolerability in RA patients” value [6] was “effective and well tolerated”.
